Activity calls are given as the source filed them. The rule behind the calls is not given here.
Assays:
[1] = molecular target: Phosphatidylinositol 4-phosphate 3-kinase C2 domain-containing subunit beta (Homo sapiens) (UniProt O00750); assay: Inhibition of PI3K-C2beta (unknown origin) at 1 uM relative to control
Procedure, shortened: (§1)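 Single-point screen at 1 μM compound. Percent inhibition is the mean of two separate measurements, each run in duplicate.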

[2] = molecular target: T1, Phosphatidylinositol 4,5-bisphosphate 3-kinase catalytic subunit alpha isoform (Homo sapiens, UniProt P42336); assay: Inhibition of PI3K p110alpha (unknown origin) at 1 uM relative to control; procedure, shortened: as §1
[3] = molecular target: T2, Phosphatidylinositol 4,5-bisphosphate 3-kinase catalytic subunit delta isoform (Homo sapiens) (UniProt O00329); conditions: 1 uM
T2 sequence (whole entry): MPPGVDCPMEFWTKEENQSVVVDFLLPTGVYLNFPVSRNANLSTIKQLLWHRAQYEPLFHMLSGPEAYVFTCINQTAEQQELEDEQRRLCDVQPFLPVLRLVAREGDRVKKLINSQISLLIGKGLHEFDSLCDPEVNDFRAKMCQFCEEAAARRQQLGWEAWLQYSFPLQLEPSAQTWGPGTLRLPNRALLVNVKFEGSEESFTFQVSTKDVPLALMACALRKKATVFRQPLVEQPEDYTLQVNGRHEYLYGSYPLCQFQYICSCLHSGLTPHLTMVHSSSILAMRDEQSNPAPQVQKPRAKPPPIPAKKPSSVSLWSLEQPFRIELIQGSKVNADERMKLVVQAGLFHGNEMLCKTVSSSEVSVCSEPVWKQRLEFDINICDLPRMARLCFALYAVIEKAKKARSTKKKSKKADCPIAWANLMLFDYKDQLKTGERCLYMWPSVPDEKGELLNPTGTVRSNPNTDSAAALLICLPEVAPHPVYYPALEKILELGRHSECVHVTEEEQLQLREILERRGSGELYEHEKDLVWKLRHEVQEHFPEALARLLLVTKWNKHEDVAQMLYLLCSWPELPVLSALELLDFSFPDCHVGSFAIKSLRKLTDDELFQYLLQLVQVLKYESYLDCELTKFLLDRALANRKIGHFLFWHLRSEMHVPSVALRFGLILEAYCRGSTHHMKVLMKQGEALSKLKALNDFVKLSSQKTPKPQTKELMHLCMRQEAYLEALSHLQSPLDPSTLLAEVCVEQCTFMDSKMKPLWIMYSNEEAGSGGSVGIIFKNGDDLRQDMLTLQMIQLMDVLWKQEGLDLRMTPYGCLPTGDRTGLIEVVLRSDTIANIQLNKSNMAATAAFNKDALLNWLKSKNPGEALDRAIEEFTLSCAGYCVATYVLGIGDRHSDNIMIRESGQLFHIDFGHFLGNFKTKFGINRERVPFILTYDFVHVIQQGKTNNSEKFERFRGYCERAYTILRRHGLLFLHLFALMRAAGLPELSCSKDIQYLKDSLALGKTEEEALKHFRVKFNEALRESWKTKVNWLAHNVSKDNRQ

[4] = molecular target: T3, Phosphatidylinositol 4,5-bisphosphate 3-kinase catalytic subunit gamma isoform (Homo sapiens, UniProt P48736); assay: Inhibition of PI3K p110gamma (unknown origin) at 1 uM relative to control; procedure, shortened: as §1
Target sequence in this assay (P48736 whole entry, looked up, canonical isoform): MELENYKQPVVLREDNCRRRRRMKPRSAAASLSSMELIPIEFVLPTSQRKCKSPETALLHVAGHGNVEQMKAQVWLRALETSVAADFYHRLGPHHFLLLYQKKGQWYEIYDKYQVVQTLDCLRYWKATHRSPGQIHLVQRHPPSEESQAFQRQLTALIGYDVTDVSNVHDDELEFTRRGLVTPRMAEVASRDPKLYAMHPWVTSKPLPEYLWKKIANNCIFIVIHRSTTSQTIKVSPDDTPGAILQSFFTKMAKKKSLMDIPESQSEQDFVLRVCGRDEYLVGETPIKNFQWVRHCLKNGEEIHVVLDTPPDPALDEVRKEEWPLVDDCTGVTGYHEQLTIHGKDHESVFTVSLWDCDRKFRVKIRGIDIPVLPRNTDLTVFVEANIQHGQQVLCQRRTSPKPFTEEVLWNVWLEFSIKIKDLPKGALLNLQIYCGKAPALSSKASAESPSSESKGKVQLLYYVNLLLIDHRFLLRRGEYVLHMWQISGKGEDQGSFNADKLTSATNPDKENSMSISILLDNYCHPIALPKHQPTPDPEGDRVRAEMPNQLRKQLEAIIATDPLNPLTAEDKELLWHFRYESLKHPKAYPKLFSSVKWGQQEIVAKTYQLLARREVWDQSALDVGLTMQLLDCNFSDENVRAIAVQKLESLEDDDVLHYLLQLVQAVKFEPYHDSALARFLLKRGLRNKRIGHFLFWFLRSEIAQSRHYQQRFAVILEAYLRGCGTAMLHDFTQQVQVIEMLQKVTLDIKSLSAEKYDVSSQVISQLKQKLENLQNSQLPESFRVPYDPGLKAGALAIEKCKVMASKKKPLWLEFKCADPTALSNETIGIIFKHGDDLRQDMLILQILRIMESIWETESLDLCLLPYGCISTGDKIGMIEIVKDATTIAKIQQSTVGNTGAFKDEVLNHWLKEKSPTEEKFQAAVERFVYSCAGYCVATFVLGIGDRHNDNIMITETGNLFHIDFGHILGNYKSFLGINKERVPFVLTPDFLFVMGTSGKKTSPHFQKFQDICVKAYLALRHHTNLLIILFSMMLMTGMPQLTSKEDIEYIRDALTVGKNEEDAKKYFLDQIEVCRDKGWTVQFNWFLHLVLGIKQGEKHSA

[5] = molecular target: Phosphatidylinositol 4,5-bisphosphate 3-kinase catalytic subunit delta isoform (Homo sapiens, UniProt O00329); assay: Inhibition of PI3K p110delta (unknown origin)
[6] = molecular target: T3, Phosphatidylinositol 4,5-bisphosphate 3-kinase catalytic subunit gamma isoform; assay: Inhibition of PI3K p110gamma (unknown origin)
Target sequence in this assay (P48736 whole entry, canonical isoform): as the sequence (P48736 whole entry, looked up, canonical isoform) above

[7] = molecular target: Casein kinase I isoform gamma-3 (Homo sapiens) (UniProt Q9Y6M4); assay: Inhibition of full length recombinant human GST-tagged CSNK1G3 expressed in baculovirus expression system at 5 uM by lantha screen kinase binding assay relative to control
[8] = molecular target: T4, Dual specificity protein kinase CLK4 (Homo sapiens, UniProt Q9HAZ1); conditions: 5 uM
[9] = molecular target: T5, Serine/threonine-protein kinase haspin (Homo sapiens) (UniProt Q8TF76); assay: Inhibition of Haspin (unknown origin) at 1 uM relative to control; procedure, shortened: as §1
T5 sequence (whole entry): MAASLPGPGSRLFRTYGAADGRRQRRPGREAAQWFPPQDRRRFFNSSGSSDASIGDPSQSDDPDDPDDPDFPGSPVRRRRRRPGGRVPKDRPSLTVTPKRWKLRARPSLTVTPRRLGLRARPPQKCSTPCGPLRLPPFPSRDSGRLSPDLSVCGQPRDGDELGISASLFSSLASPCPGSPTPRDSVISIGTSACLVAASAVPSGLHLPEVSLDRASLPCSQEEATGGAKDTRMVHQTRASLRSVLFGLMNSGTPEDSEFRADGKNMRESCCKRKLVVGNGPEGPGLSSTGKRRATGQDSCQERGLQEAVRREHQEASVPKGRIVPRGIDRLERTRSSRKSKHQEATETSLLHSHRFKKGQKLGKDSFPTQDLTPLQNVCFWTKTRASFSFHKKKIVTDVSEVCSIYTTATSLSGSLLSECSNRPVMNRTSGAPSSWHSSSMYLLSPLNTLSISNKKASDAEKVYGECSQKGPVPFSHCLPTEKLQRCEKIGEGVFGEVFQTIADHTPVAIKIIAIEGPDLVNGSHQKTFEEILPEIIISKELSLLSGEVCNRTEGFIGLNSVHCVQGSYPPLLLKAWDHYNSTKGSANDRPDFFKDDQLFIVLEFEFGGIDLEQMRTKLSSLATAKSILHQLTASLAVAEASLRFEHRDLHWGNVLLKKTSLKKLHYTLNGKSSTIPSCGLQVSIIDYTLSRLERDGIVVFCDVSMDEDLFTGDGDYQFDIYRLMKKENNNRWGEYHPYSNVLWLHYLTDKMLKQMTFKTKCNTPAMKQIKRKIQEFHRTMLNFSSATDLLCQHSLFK

[10] = Growth inhibition of human U87MG cells after 4 days by MTT assay; type: functional, cell-based, U-87MG ATCC; conditions: U-87 MG, 96 h
[11] = molecular target: T3, Phosphatidylinositol 4,5-bisphosphate 3-kinase catalytic subunit gamma isoform; assay: Inhibition of PI3K p110gamma (unknown origin) at 5 uM relative to control
Target sequence in this assay (P48736 whole entry, looked up, canonical isoform): as the sequence (P48736 whole entry, looked up, canonical isoform) above

[12] = molecular target: T1, Phosphatidylinositol 4,5-bisphosphate 3-kinase catalytic subunit alpha isoform; assay: Inhibition of PI3K p110alpha (unknown origin) at 5 uM relative to control
[13] = molecular target: Phosphatidylinositol 4-phosphate 3-kinase C2 domain-containing subunit beta (Homo sapiens) (UniProt O00750); assay: Inhibition of PI3K-C2beta (unknown origin) at 5 uM relative to control
[14] = molecular target: T2, Phosphatidylinositol 4,5-bisphosphate 3-kinase catalytic subunit delta isoform (Homo sapiens); assay: Inhibition of PI3K p110delta (unknown origin) at 5 uM relative to control
[15] = molecular target: T5, Serine/threonine-protein kinase haspin (Homo sapiens); assay: Inhibition of Haspin (unknown origin) at 5 uM relative to control
[16] = molecular target: T4, Dual specificity protein kinase CLK4; conditions: 1 uM
[17] = molecular target: Receptor-interacting serine/threonine-protein kinase 2 (Homo sapiens) (UniProt O43353); assay: Inhibition of recombinant human His-tagged RIPK2 expressed in baculovirus expression system at 1 uM by lantha screen kinase binding assay relative to control
Procedure, shortened: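 Binding-displacement format: the compound competes with an Alexa Fluor-conjugated tracer for binding to the kinase ATP site, rather than a peptide phosphorylation read-out.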

[18] = molecular target: Casein kinase I isoform gamma-3 (Homo sapiens) (UniProt Q9Y6M4); assay: Inhibition of full length recombinant human GST-tagged CSNK1G3 expressed in baculovirus expression system at 1 uM by lantha screen kinase binding assay relative to control

T1 sequence (P42336 whole entry, canonical isoform): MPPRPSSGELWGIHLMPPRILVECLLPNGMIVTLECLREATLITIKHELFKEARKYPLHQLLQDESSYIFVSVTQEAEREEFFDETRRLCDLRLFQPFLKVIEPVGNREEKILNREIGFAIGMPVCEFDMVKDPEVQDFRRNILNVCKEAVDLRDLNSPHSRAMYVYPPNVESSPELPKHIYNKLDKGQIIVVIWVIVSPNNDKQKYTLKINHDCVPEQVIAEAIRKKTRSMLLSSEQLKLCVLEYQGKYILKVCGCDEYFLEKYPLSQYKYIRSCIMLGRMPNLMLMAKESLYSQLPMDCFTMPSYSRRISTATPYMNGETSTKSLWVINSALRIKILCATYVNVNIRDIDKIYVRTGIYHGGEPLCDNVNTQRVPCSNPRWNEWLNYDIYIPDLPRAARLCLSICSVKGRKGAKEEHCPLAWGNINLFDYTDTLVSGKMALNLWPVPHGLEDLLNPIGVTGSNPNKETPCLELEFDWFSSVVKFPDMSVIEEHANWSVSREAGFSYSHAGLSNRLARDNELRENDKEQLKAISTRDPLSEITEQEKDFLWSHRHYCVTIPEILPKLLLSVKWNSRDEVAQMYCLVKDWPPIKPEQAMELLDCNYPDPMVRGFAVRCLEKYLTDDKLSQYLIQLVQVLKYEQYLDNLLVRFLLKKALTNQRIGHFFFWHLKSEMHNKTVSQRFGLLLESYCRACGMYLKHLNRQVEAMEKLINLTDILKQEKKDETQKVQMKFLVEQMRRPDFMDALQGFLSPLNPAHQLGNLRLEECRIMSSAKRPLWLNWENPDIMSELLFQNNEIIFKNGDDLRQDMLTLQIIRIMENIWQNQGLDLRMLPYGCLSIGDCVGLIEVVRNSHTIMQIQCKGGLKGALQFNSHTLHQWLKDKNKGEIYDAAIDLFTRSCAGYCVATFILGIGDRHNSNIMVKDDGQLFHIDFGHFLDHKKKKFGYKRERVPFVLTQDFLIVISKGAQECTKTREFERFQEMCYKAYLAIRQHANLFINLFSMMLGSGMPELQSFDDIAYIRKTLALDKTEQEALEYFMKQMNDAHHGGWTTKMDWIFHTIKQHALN
Sequence of Phosphatidylinositol 4-phosphate 3-kinase C2 domain-containing subunit beta (Homo sapiens) (O00750 whole entry, the tested form may be a part, canonical isoform): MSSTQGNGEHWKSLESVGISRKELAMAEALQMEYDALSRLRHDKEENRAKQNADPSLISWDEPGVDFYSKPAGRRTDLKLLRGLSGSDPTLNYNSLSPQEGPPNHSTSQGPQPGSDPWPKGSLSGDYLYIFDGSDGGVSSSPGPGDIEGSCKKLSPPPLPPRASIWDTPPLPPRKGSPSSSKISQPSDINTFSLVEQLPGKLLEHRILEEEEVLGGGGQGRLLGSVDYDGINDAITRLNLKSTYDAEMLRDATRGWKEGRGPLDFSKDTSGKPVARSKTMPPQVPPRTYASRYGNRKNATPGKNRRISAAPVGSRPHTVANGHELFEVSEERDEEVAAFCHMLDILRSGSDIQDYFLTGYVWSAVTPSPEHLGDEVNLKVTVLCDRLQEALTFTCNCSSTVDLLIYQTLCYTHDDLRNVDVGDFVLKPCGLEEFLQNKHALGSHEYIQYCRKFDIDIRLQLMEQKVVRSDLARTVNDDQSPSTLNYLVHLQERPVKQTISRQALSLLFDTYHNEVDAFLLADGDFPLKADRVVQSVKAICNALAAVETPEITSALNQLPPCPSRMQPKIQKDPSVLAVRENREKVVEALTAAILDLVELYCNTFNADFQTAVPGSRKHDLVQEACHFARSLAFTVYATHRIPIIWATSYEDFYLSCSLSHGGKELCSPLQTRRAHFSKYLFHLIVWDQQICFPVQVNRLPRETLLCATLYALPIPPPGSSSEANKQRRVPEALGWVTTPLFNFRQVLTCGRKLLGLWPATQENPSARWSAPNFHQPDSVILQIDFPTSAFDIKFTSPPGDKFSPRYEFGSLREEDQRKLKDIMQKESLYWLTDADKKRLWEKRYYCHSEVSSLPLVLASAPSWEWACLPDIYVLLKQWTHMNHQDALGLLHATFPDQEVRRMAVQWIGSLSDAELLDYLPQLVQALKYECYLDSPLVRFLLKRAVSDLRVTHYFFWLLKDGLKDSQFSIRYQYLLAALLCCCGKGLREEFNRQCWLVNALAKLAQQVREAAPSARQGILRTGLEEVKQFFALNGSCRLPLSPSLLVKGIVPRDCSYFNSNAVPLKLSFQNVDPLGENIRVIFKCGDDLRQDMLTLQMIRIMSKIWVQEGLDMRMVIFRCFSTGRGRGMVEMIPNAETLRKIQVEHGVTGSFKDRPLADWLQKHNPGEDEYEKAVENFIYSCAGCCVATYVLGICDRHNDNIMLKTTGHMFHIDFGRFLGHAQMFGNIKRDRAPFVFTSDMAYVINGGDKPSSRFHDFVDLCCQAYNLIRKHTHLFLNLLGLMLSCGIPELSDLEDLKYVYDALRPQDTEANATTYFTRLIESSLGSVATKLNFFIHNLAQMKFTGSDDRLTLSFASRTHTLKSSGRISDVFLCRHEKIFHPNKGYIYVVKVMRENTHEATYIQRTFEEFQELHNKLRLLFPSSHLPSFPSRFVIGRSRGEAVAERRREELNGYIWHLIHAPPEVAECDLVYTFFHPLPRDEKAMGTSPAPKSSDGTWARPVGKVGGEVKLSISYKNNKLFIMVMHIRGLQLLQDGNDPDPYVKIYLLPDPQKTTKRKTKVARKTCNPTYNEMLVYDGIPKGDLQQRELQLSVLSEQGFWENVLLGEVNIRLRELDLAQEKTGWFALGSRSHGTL
T4 sequence (Q9HAZ1 whole entry, looked up): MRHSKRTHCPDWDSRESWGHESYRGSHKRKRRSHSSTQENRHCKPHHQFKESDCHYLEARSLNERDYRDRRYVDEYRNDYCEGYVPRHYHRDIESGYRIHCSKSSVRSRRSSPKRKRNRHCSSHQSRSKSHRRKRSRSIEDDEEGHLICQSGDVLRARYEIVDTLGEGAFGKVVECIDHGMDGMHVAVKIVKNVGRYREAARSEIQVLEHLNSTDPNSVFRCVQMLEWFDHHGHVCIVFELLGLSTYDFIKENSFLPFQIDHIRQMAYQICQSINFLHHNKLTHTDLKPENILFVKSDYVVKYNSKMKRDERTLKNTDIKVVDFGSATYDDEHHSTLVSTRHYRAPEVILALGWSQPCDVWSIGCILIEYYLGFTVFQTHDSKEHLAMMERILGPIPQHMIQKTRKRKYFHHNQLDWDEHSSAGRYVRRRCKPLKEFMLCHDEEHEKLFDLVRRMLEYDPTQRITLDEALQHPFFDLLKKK
Sequence of Casein kinase I isoform gamma-3 (Homo sapiens) (Q9Y6M4 whole entry, looked up, canonical isoform): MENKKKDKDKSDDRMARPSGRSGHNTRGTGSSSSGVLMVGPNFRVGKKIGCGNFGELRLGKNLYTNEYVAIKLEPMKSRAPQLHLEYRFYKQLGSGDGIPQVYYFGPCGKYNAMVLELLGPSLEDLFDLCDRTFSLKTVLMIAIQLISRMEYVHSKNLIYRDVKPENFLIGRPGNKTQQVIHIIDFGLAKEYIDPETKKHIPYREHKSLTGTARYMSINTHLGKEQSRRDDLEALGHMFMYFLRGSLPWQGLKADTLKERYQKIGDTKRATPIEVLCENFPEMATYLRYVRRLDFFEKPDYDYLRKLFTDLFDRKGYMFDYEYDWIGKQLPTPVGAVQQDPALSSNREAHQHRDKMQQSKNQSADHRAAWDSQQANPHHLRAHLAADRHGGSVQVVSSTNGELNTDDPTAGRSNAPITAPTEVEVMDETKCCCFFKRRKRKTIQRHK

Compound | inhibition [1] [%] | inhibition [2] [%] | inhibition [3] [%] | inhibition [4] [%] | IC50 [5] [nM] | IC50 [6] [nM] | inhibition [7] | inhibition [8] [%] | inhibition [9] [%] | IC50 [10] [nM] | inhibition [11] [%] | inhibition [12] [%] | inhibition [13] [%] | inhibition [14] [%] | inhibition [15] [%] | inhibition [16] [%] | inhibition [17] [%] | inhibition [18] [%]
O=C1NC(=S)S/C1=C\c1ccc2ncsc2c1 | 56 | 98 | 90 | 97 | 12.4 | 2.3 | inactive | 98 | 93 | 560 | – | – | – | – | – | – | – | –
O=C1OCC/C1=C\c1ccc2ncsc2c1 | – | – | – | – | – | – | – | – | – | – | 79 | 90 | 13 | 77 | 75 | – | – | –
O=C1NC(=S)S/C1=C\c1ccc2ncccc2c1 | 62 | 100 | 97 | 97 | 16.1 | 2.3 | – | – | 93 | 200 | – | – | – | – | – | 97 | 83 | 17
CC1C/C(=C\c2ccc3c(c2)CCO3)C(=O)O1 (stereo unspecified) | – | – | – | – | – | – | – | – | – | – | 75 | 84 | 8 | 73 | 43 | – | – | –

Reference: ChEMBL document CHEMBL3774321, “Systematic diversification of benzylidene heterocycles yields novel inhibitor scaffolds selective for Dyrk1A, Clk1 and CK2” (Eur J Med Chem, 2016)
